Active and inactive are the calls of the source. The calls are words filed in the database; no cut-off is given here.
Key:
Jurkat [1] = assay: Phototoxicity against human Jurkat cells exposed to irradiation with 2.5 J/cm'2 UVA light prior to 72 hrs drug exposure by MTT assay; format: functional, cell-based; conditions: light or radiation study
Summary of the method: (§1)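 Phototoxicity panel: NCTC-2544 keratinocytes, LoVo adenocarcinoma, K562 and Jurkat leukemia cells. Cells with compound received UVA at 2.5 or 3.75 J/cm2. Cell growth was measured by MTT after 72 h of exposure. IC50 is the concentration inhibiting growth by 50%.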

Jurkat [2] = assay: Cell cycle arrest in 2.5 J/cm'2 UVA light irradiated human Jurkat cells assessed as accumulation at G1 phase at 5 uM after 24 hrs by DNA cytometry; format: functional
Summary of the method: (§2)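 Jurkat (T-cell leukemia) cells were UVA-irradiated at 2.5 J/cm2 in the presence of 5 µM compound. DNA content was analysed by flow cytometry 24 h after irradiation. Controls were non-irradiated cells and cells irradiated without compound. A representative experiment is shown, repeated two times.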

[3] = Phototoxicity against human NCTC-2544 cells exposed to irradiation with 3.75 J/cm'2 UVA light prior to 72 hrs drug exposure by MTT assay; format: cell-based; conditions: NCTC-2544, light or radiation study; summary of the method: as §1
K562 [4] = assay: Phototoxicity against human K562 cells exposed to irradiation with 2.5 J/cm'2 UVA light prior to 72 hrs drug exposure by MTT assay; format: functional, cell-based; conditions: K562, light or radiation study; summary of the method: as §1
Jurkat [5] = assay: Induction of lipid peroxidation in 2.5 J/cm'2 UVA light irradiated human Jurkat cells at 5 uM by TBARS test; format: functional, cell-based
LoVo [6] = assay: Phototoxicity against human LoVo cells exposed to irradiation with 2.5 J/cm'2 UVA light prior to 72 hrs drug exposure by MTT assay; format: functional, cell-based; conditions: light or radiation study; summary of the method: as §1
Jurkat [7] = assay: Induction of lipid peroxidation in 2.5 J/cm'2 UVA light irradiated human Jurkat cells at 10 uM by TBARS test; format: functional, cell-based
Jurkat [8] = assay: Induction of lipid peroxidation in 2.5 J/cm'2 UVA light irradiated human Jurkat cells at 20 uM by TBARS test; format: functional, cell-based
K562 [9] = assay: Phototoxicity against human K562 cells exposed to irradiation with 3.75 J/cm'2 UVA light prior to 72 hrs drug exposure by MTT assay; format: functional, cell-based; conditions: K562, light or radiation study; summary of the method: as §1
[10] = Phototoxicity against human NCTC-2544 cells exposed to irradiation with 2.5 J/cm'2 UVA light prior to 72 hrs drug exposure by MTT assay; format: cell-based; conditions: NCTC-2544, light or radiation study; summary of the method: as §1
Jurkat [11] = assay: Cell cycle arrest in 2.5 J/cm'2 UVA light irradiated human Jurkat cells assessed as accumulation at subG1 phase at 5 uM after 24 hrs by DNA cytometry; format: functional; summary of the method: as §2
[12] = Cytotoxicity against human NCTC-2544 cells after 72 hrs by MTT assay; format: cell-based; conditions: NCTC-2544, 72 h
LoVo [13] = assay: Phototoxicity against human LoVo cells exposed to irradiation with 3.75 J/cm'2 UVA light prior to 72 hrs drug exposure by MTT assay; format: functional, cell-based; conditions: light or radiation study; summary of the method: as §1
Jurkat [14] = assay: Cytotoxicity against human Jurkat cells after 72 hrs by MTT assay; format: functional, cell-based
Jurkat [15] = assay: Phototoxicity against human Jurkat cells exposed to irradiation with 3.75 J/cm'2 UVA light prior to 72 hrs drug exposure by MTT assay; format: functional, cell-based; conditions: light or radiation study; summary of the method: as §1
K562 [16] = assay: Cytotoxicity against human K562 cells after 72 hrs by MTT assay; format: functional, cell-based; conditions: K562, 72 h
LoVo [17] = assay: Cytotoxicity against human LoVo cells after 72 hrs by MTT assay; format: functional, cell-based
Jurkat [18] = assay: Cell cycle arrest in 2.5 J/cm'2 UVA light irradiated human Jurkat cells assessed as accumulation at S phase at 5 uM after 24 hrs by DNA cytometry; format: functional; summary of the method: as §2
Jurkat [19] = assay: Cell cycle arrest in 2.5 J/cm'2 UVA light irradiated human Jurkat cells assessed as accumulation at G2/M phase at 5 uM after 24 hrs by DNA cytometry; format: functional; summary of the method: as §2

SMILES | IC50 (Jurkat [1]) [µM] | Activity (Jurkat [2]) [%] | IC50 [3] [µM] | IC50 (K562 [4]) [µM] | Activity (Jurkat [5]) | IC50 (LoVo [6]) [µM] | Activity (Jurkat [7]) | Activity (Jurkat [8]) | IC50 (K562 [9]) [µM] | IC50 [10] [µM] | Activity (Jurkat [11]) [%] | IC50 [12] [µM] | IC50 (LoVo [13]) [µM] | IC50 (Jurkat [14]) [µM] | IC50 (Jurkat [15]) [µM] | IC50 (K562 [16]) [µM] | IC50 (LoVo [17]) [µM] | Activity (Jurkat [18]) [%] | Activity (Jurkat [19]) [%]
CCOC(=O)c1cc2c(oc1=O)-c1c(c(C(=O)OCC)n(Cc3ccccc3)c1C)CC2 | 8.2 | 44.7 | 10.9 | 7.5 | Active | 10.5 | Active | Active | 7.3 | 14.6 | 17.2 | > 20 | 9.6 | > 20 | 7.2 | > 20 | > 20 | 37.6 | 17.7
O=c1ccc2ccc3occc3c2o1 [ANGELICIN] |  |  |  |  |  |  |  |  |  | 4.2 |  | > 20 |  | > 20 |  | > 20 | > 20 |  | 
O=c1ccc2c(o1)-c1cn(Cc3ccccc3)cc1CC2 | > 20 |  | > 20 | > 20 |  | > 20 |  |  | > 20 | > 20 |  | > 20 | > 20 | > 20 | > 20 | > 20 | > 20 |  | 
CCOC(=O)c1cc2c(oc1=O)-c1c(c(C(=O)OCC)n(Cc3ccc(OC)cc3)c1C)CC2 | > 20 |  | > 20 | > 20 |  | > 20 |  |  | 14 | > 20 |  | > 20 | > 20 | > 20 | 13.5 | > 20 | > 20 |  | 
CCOC(=O)c1[nH]c(C)c2c1CCc1cc(C(=O)OCC)c(=O)oc1-2 | > 20 |  | > 20 | > 20 |  | > 20 |  |  | > 20 | > 20 |  | > 20 | > 20 | > 20 | > 20 | > 20 | > 20 |  | 
CCOC(=O)c1cc2c(oc1=O)-c1c(c(C(=O)OCC)n(C)c1C)CC2 | 15.4 |  | > 20 | 13.9 |  | > 20 |  |  | 13.1 | > 20 |  | > 20 | 11.1 | > 20 | 15.2 | > 20 | > 20 |  | 
COc1c2occc2cc2ccc(=O)oc12 [METHOXSALEN] |  |  |  |  |  |  |  |  |  | 5.5 |  | > 20 |  | > 20 |  | > 20 | > 20 |  | 
CCOC(=O)c1cc2c(oc1=O)-c1cn(-c3ccccc3)cc1CC2 | > 20 |  | > 20 | > 20 |  | > 20 |  |  | > 20 | > 20 |  | > 20 | > 20 | > 20 | > 20 | > 20 | > 20 |  | 
CCOC(=O)c1cc2ccc3c(C(=O)OCC)n(C)c(C)c3c2oc1=O | > 20 |  | > 20 | > 20 |  | 16.2 |  |  | > 20 | > 20 |  | > 20 | 6.7 | > 20 | > 20 | > 20 | > 20 |  | 
CCOC(=O)c1cc2c(oc1=O)-c1c(cn(Cc3ccccc3)c1C)CC2 | > 20 |  | > 20 | > 20 |  | > 20 |  |  | > 20 | > 20 |  | > 20 | > 20 | > 20 | > 20 | > 20 | > 20 |  | 
Cn1cc2c(c1)-c1oc(=O)c(C(=O)O)cc1CC2 | > 20 |  | > 20 | > 20 |  | > 20 |  |  | > 20 | > 20 |  | > 20 | > 20 | > 20 | > 20 | > 20 | > 20 |  | 
CCOC(=O)c1cc2c(oc1=O)-c1cn(C)cc1CC2 | > 20 |  | > 20 | > 20 |  | > 20 |  |  | > 20 | > 20 |  | > 20 | > 20 | > 20 | > 20 | > 20 | > 20 |  | 
CCOC(=O)c1c2c(c(C)n1Cc1ccccc1)-c1oc(=O)c(C(=O)OC)cc1CC2 | 8.4 | 44.7 | 10 | 6.1 | Active | 7.7 | Active | Active | 2.7 | 14 | 14.8 | > 20 | 7.3 | > 20 | 3.7 | > 20 | > 20 | 44.2 | 11.7
Cn1cc2c(c1)-c1oc(=O)ccc1CC2 | > 20 |  | > 20 | > 20 |  | > 20 |  |  | > 20 | > 20 |  | > 20 | > 20 | > 20 | > 20 | > 20 | > 20 |  | 
CCOC(=O)c1cc2c(oc1=O)-c1cn(Cc3ccccc3)cc1CC2 | > 20 |  | > 20 | > 20 |  | > 20 |  |  | > 20 | > 20 |  | > 20 | > 20 | > 20 | > 20 | > 20 | > 20 |  | 
CCOC(=O)c1c2c(c(C)n1Cc1ccc(C)cc1)-c1oc(=O)c(C(=O)OC)cc1CC2 | > 20 |  | > 20 | > 20 |  | > 20 |  |  | 16.6 | > 20 |  | > 20 | > 20 | > 20 | 17.8 | > 20 | > 20 |  | 
CCOC(=O)c1cc2c(oc1=O)-c1c(c(C(=O)OCC)n(Cc3ccc(C)cc3)c1C)CC2 | 16.1 |  | 17 | 13.5 |  | > 20 |  |  | 9.3 | > 20 |  | > 20 | 15 | > 20 | 12.8 | > 20 | > 20 |  | 
CCOC(=O)c1c2c(c(C)n1Cc1ccc(OC)cc1)-c1oc(=O)c(C(=O)OC)cc1CC2 | > 20 |  | > 20 | > 20 |  | > 20 |  |  | 12.6 | > 20 |  | > 20 | > 20 | > 20 | 11.8 | > 20 | > 20 |  | 
CCOC(=O)c1cc2ccc3c(C(=O)OCC)[nH]c(C)c3c2oc1=O | > 20 |  | > 20 | > 20 |  | > 20 |  |  | > 20 | > 20 |  | > 20 | 17.8 | > 20 | > 20 | > 20 | > 20 |  | 

From ChEMBL document CHEMBL1153919, “Pyrano[2,3-e]isoindol-2-ones, new angelicin heteroanalogues” (Bioorg Med Chem Lett, 2009)
